Compounds with a hit are over-represented: about 2.3% of the library has one in this group of screens.
TDP2 absorb: blocks human TDP2 phosphodiesterase activity; O95551; recombinant TDP2, T5PNP hydrolysis, p-nitrophenol absorbance 415 nm; inhibition, % at 12.8 µM; actives 0.34% (n = 370,000); AID 720702;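 active = inhibition above the mean of all tested compounds plus 3 SD, set per campaign, cut at about 25% in these data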;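 note: 0% = DMSO with enzyme and 100% = buffer with substrate but no TDP2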
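Evaluation: % inhibition relative to enzyme-containing and enzyme-free wells. Material: recombinant human TDP2. Benchmarks: enzyme-free and DMSO wells. Timing: enzyme reaction with compound for 2 h at 37 °C. Compound dosing: 12.8 µM only. Measured by: p-Nitrophenol epi absorbance. Reagent: T5PNP substrate at 5 mM, a TopII-DNA adduct mimic. Replication: single well per compound.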
PAFAH2 inh: inhibitors of human PAFAH2. recombinant PAFAH2, FP-rhodamine activity probe, fluorescence polarization. inhibition, % at 3.39 µM. AID 492956. Q99487. actives 0.99% (n = 340,000);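 active = inhibition above the mean over all tested compounds plus 3 SD, cut at about 30% in these data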;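 note: inhibitors block probe labeling of enzyme so polarization drops; 0% = enzyme with DMSO and 100% = wells lacking PAFAH2 protein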
Apaf-1 inh: blocks human Apaf-1 apoptosome activity. reconstituted apoptosome caspase-3 activity, DEVD-Rh110 fluorescence. actives 0.71% (n = 330,000). inhibition, % at 20 µM. O14727. AID 489030; active = inhibition of at least 40% at 20 µM;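 note: plate controls were DMSO wells for no effect and DEVD-CHO caspase inhibitor wells for full effect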
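Material: reconstituted apoptosome with Apaf-1, cytochrome c, caspase-9, procaspase-3, dATP. Technique: Rh110 fluorescence intensity. Buffer or medium: pH 7.5 Hepes buffer with CHAPS, BSA, DTT. Times: 30 min plus 50 min, RT.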
PAFAH1B3 inh: PAFAH1B3 (human) inhibition; recombinant PAFAH1B3, FP-rhodamine probe, fluorescence polarization; Q15102; actives 0.28% (n = 340,000); inhibition, % at 3.39 µM;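 active = inhibition above the screen-wide average of all tested compounds plus 3 SD, cut at about 25% in these data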;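 note: 0% = enzyme with DMSO only and 100% = wells lacking PAFAH1B3 protein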
PAFAH1B2 FP inh: PAFAH1B2 (human) inhibition; P68402; recombinant PAFAH1B2, FP-rhodamine activity probe, fluorescence polarization; inhibition, % at 3.39 µM; actives 1.2% (n = 340,000); AID 492953;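 active = inhibition above the mean of all tested compounds plus 3 SD, cut at about 24% in these data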;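 note: 0% = enzyme with DMSO and 100% = wells lacking PAFAH1B2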
Apaf-1 inh conf: confirmation of Apaf-1 inhibitors | shares compounds with Apaf-1 inh | reconstituted apoptosome, caspase-3 DEVD-Rh110 fluorescence | inhibition, % at 20 µM | actives 25% (n = 1,800) | AID 504614;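 active = mean inhibition of at least 40% at 20 µM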;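 note: plate controls were DMSO wells for no effect and DEVD-CHO caspase inhibitor control wells for full effect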
Rh110 interf inh: Rh110 signal interference in Apaf-1 inhibitor counter-screen. shares compounds with Apaf-1 inh. 1,800 tested, under 10 active. Rh110 fluorescence interference, quenched caspase reaction. activation (fluorescence interference), % at 20 µM. AID 504615;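 active = signal rise of 40% or more at 20 µM, treated as a fluorescence artifact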
Apaf1 inh interf: shows fluorescence interference in the Apaf-1 inhibitor assay format; shares compounds with Apaf-1 inh; 460 tested, under 10 active; fluorescence interference counterscreen, Apaf-1 assay format; IC50, µM; call rule not given here
Active calls of the source: *; / = not tested or not shown.

SMILES | TDP2 absorb | PAFAH2 inh | Apaf-1 inh | PAFAH1B3 inh | PAFAH1B2 FP inh | Apaf-1 inh conf | Rh110 interf inh | others
Cc1ccccc1OCCNc1cc(N2CC(C)NC(C)C2)ccc1[N+](=O)[O-] (stereo unspecified) | -4.9 | 7.0 | 56.5* | 0.9 | 5.8 | 23.5 | 8.6
COc1cccc(C2CC=C(C(=O)O)CN2S(=O)(=O)c2ccc(C)cc2)c1 (stereo unspecified) | 0.2 | / | / | / | / | / | /
Cc1cccc2sc(N(CCCN(C)C)C(=O)c3ccc(S(=O)(=O)N4CCc5ccccc5C4)cc3)nc12 | -11.4 | -2.0 | 62.6* | 6.0 | 0.8 | 25.1 | -6.1
COC(=O)C1=C(C)N(Cc2ccccc2)C(=NCc2cccc(C(F)(F)F)c2)N[C@H]1c1cccc(C(F)(F)F)c1 | / | -9.2 | 74.5* | 3.6 | 3.5 | 33.5 | 12.3
COc1ccc(NC(=O)c2ccc(-c3ccc(-c4noc(C)n4)cc3C)cc2)cc1N1CCN(C)CC1 | -2.6 | 1.5 | 56.9* | 8.9 | 4.3 | 26.4 | 2.0
C#CCOCCOCCOCCNc1nc(N2CCN(C(=O)[C@H](Cc3cc4ccccc4[nH]3)n3cc([C@@H](N)CC(C)C)nn3)CC2)nc(N2CCN(C(=O)[C@H](Cc3cc4ccccc4[nH]3)n3cc([C@@H](N)CC(C)C)nn3)CC2)n1 | / | -1.3 | 70.7* | 0.5 | -0.2 | 25.3 | 20.1
CCOc1ccc(-n2c(SCC(=O)Nc3ccc(OCc4ccccc4)cc3)nnc2-c2ccc(Cl)cc2)cc1 | 9.8 | / | / | / | / | / | /
C=C1C[C@@]23CCC4[C@@](C)(CCC[C@@]4(C)C(=O)O)C2CC[C@]1(O)C3 (stereo partly specified) | 1.0 | 8.8 | -7.7 | 4.7 | -2.9 | / | /
COc1ccc(-c2nc3ccccc3nc2-c2ccc(OC)cc2)cc1 | 5.2 | 2.7 | 15.2 | 9.3 | 3.1 | / | /
C#CCOCCOCCOCCNc1nc(N2CCN(C(=O)[C@H](Cc3ccc(O)cc3)n3cc([C@@H](N)C(C)CC)nn3)CC2)nc(N2CCN(C(=O)[C@H](Cc3cc4ccccc4[nH]3)n3cc([C@@H](N)CC(C)C)nn3)CC2)n1 (stereo partly specified) | -11.7 | / | 47.2* | / | / | 0.9 | 2.8
O=C1CCNc2cc3ccccc3cc21 | / | 4.3 | 62.1* | 8.6 | 3.3 | 19.6 | 11.0
O=C(CC1Nc2cccc3cccc(c23)NC1=O)Nc1ccccc1 (stereo unspecified) | 16.7 | 58.4* | 96.1* | 18.1 | 4.2 | 13.9 | 0.6
Cn1c(CCN2CCCCC2)nc2cc(NC(=O)COc3ccccc3)ccc21 | -1.4 | -1.6 | 52.6* | 1.6 | 4.3 | 15.7 | 1.5
O=C(OCC(=O)N1CCc2ccccc2C1)c1ccc(Cl)c([N+](=O)[O-])c1 | 5.2 | 8.9 | 17.4 | 4.5 | 4.9 | / | /
CC(C)C[C@H]1CN=C(Nc2ccccc2)N1CC1CCC(C(C)(C)C)CC1 (stereo partly specified) | / | 9.2 | 56.0* | -1.9 | 11.8 | 23.1 | 14.3
Cc1c(C(=O)N(CCc2ccccc2)Cc2ccccc2)cccc1[N+](=O)[O-] | 5.2 | 2.1 | 41.3* | -0.6 | -2.4 | 37.0 | 7.2
CC(C)NC(=O)N[C@@H]1C[C@@H]2O[C@@H](CO)CC[C@@H]2O[C@@H]1CCc1ccc(-c2ccc(F)cc2)cc1 | -0.6 | / | / | / | / | / | /
COC(=O)c1cc(S(=O)(=O)N2CCN(c3cccc(C(F)(F)F)c3)CC2)cn1C | 1.6 | / | / | / | / | / | /
C#CCOCCOCCOCCNc1nc(N2CCN(C(=O)[C@H](Cc3ccc(O)cc3)n3cc([C@@H](N)C(C)CC)nn3)CC2)nc(N2CCN(C(=O)[C@H](Cc3cc4ccccc4[nH]3)n3cc([C@@H](N)C(C)CC)nn3)CC2)n1 (stereo partly specified) | / | 2.6 | 32.8 | -4.8 | 2.0 | / | /
CC(=O)N1CCOc2ccc(S(=O)(=O)N(C)c3ccc(C)cc3)cc21 | -7.2 | 0.9 | 40.5* | 5.1 | 2.2 | 10.8 | -0.1
O=C1CCc2cc(S(=O)(=O)N3CCN(c4ccccc4Cl)CC3)ccc2N1 | 5.7 | / | / | / | / | / | /
COC(=O)C1=C(C)N(Cc2ccc(C(F)(F)F)cc2)C(=NCc2ccccc2)NC1c1ccc(C(F)(F)F)cc1 (stereo unspecified) | 5.4 | / | / | / | / | / | /
CC(C)CN(C(=O)CC(C)c1ccccc1)c1c(N)n(Cc2ccccc2)c(=O)[nH]c1=O (stereo unspecified) | -5.7 | 6.0 | 2.0 | 2.2 | 4.2 | / | /
NC(=O)CC1Nc2cccc3cccc(c23)NC1=O (stereo unspecified) | 9.8 | -3.0 | 98.0* | 8.0 | 3.0 | 19.6 | 2.4
N=c1c(S(=O)(=O)c2ccccc2)cc2c(=O)n3ccccc3nc2n1Cc1cccnc1 | 6.7 | 26.2 | 1.3 | 7.2 | 9.4 | / | /
CCNC(=O)Oc1ccc[nH]c1=O | 4.9 | 6.4 | 41.8* | 0.7 | 6.4 | 2.8 | 1.4
CC1CCCN(C2=C(NS(=O)(=O)c3ccc(Br)cc3)C(=O)c3ccccc3C2=O)C1 (stereo unspecified) | 20.4 | 8.7 | 51.3* | 5.6 | 11.5 | 31.0 | -1.5
O=C(NC(=S)NNC(=O)c1ccc(Cl)cc1Cl)c1cccnc1 | -6.3 | 0.4 | -2.6 | 7.4 | -0.5 | / | /
C#CCOCCOCCOCCNc1nc(N2CCN(C(=O)C([C@@H](C)O)n3cc([C@@H](N)CCCCN)nn3)CC2)nc(N2CCN(C(=O)[C@H](CO)n3cc([C@@H](N)C(C)C)nn3)CC2)n1 (stereo partly specified) | 10.5 | -0.4 | 52.5* | 12.7 | 5.8 | 8.3 | 3.0

Screening results as filed in PubChem BioAssay.
